From ChEMBL document CHEMBL2150980 (Eur J Med Chem, 2012)

Tests used:
[1] = target: T1, 5-hydroxytryptamine receptor 1A (Rattus norvegicus, UniProt P19327); experiment: Displacement of [3H]-8-OH-DPAT from 5-HT1A receptor in rat hippocampal membranes after 30 mins by liquid scintillation counting; assay type: cell membranes, Hippocampus, Membrane
T1 sequence (P19327 whole entry): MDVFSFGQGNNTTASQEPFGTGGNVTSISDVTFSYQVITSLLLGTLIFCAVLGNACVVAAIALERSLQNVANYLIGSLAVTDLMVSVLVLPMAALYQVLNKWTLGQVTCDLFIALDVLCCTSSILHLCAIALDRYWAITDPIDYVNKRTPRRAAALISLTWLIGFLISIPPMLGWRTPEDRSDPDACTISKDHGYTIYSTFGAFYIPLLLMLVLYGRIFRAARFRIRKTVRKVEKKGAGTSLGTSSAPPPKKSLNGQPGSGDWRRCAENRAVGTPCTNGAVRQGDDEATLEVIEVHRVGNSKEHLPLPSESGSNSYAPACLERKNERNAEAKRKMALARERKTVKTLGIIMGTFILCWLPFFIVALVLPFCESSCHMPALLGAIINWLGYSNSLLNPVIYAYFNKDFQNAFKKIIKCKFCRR
Method in brief: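 Crude rat hippocampal membranes in Tris-HCl 50 mM, pH 7.7, with pargyline and 4 mM CaCl2. […] Stopped by GF/B filtration, then scintillation counting. Ki from IC50 via Cheng–Prusoff; ≥3 experiments in triplicate.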

[2] = target: T2, Alpha-1A adrenergic receptor (Rattus norvegicus, UniProt P43140); experiment: Antagonist activity at alpha1A adrenoceptor in Sprague-Dawley rat prostate assessed as inhibition of noradrenaline-induced contractions after 30 mins; assay type: functional, tissue-based, Prostate gland; conditions: read-out: pA2 (converted)
T2 sequence (P43140 whole entry): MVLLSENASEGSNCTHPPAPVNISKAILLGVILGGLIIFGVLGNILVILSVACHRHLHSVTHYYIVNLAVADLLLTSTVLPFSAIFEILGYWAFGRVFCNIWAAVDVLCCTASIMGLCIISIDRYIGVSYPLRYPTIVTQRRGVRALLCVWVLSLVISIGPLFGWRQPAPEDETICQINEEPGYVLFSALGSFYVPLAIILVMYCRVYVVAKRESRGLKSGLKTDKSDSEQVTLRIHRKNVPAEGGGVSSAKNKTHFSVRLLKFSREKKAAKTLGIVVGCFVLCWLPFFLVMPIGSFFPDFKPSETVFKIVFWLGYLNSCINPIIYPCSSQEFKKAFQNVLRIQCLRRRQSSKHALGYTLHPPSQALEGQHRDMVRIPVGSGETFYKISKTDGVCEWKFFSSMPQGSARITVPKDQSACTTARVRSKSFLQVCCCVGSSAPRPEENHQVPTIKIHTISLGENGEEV
Method in brief: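 Rat (200–250 g) prostatic strips, 8–10 mm × 1–2 mm, held at 2 g resting tension in modified Krebs (NaCl 118.0, KCl 4.7, CaCl2 2.5, MgSO4 1.18, NaHCO3 25.0, KH2PO4 1.18, glucose 5.5 mM).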

[3] = target: T2, Alpha-1A adrenergic receptor; experiment: Antagonist activity at alpha1A adrenoceptor in Sprague-Dawley rat prostatic vas deferens assessed as inhibition of noradrenaline-induced contractions after 30 mins; assay type: functional, tissue-based; conditions: read-out: pA2 (converted)
[4] = target: T3, Alpha-1D adrenergic receptor (Homo sapiens, UniProt P25100); experiment: Displacement of [3H]prazosin from human cloned alpha1D adrenoceptor expressed in CHO cell membranes after 30 mins by liquid scintillation counter
T3 sequence (P25100 whole entry): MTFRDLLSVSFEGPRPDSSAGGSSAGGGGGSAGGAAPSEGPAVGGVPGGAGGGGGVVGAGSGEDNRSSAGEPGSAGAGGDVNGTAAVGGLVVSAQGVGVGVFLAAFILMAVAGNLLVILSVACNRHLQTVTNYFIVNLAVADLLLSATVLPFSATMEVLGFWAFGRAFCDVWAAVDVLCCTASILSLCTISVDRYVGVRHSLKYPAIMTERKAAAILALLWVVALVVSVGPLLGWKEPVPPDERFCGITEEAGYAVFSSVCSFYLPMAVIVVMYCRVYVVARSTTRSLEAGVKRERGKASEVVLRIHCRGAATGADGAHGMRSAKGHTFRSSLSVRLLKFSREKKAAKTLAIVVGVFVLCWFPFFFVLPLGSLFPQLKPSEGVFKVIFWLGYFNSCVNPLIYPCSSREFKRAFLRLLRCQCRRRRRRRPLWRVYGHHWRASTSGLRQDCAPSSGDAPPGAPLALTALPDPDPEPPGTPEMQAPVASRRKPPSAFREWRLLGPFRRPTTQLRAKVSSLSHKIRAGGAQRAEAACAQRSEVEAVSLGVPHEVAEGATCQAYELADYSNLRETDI

[5] = target: T4, Alpha-1B adrenergic receptor (Rattus norvegicus, UniProt P15823); experiment: Antagonist activity at alpha1B adrenoceptor in Sprague-Dawley rat spleen assessed as inhibition of phenylephrine-induced contractions after 30 mins; assay type: functional, tissue-based; conditions: read-out: pA2 (converted)
T4 sequence (P15823 whole entry): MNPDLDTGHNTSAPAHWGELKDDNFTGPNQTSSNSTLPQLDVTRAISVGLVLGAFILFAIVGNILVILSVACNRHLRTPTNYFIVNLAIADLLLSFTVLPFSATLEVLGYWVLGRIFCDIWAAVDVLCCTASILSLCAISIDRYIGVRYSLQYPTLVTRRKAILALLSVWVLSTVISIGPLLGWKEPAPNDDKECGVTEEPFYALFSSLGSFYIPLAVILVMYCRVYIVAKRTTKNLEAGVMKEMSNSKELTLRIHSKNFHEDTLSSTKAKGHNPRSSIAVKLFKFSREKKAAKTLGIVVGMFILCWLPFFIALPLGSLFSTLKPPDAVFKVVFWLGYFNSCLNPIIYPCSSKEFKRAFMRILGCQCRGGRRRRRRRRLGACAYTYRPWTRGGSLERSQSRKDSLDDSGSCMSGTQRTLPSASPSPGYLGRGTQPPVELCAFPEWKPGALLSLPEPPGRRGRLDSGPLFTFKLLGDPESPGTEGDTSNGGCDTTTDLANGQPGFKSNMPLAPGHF

[6] = target: T5, Alpha-1B adrenergic receptor (Homo sapiens, UniProt P35368); experiment: Displacement of [3H]prazosin from human cloned alpha1B adrenoceptor expressed in CHO cell membranes after 30 mins by liquid scintillation counter
T5 sequence (P35368 whole entry): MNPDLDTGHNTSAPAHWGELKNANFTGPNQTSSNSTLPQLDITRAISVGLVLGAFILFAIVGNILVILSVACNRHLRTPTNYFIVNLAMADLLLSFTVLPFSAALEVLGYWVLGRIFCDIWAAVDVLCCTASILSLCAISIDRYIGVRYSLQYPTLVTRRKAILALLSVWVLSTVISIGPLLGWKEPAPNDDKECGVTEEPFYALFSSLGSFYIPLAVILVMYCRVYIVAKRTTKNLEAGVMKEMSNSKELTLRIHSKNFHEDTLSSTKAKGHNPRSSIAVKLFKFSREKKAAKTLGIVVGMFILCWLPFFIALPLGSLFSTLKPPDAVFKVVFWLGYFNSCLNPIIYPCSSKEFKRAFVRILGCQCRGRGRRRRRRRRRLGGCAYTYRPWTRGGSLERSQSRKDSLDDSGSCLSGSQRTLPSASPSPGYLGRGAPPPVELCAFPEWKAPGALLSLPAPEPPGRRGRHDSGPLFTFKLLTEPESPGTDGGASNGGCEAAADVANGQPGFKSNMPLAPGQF

SMILES | Ki [1] [nM] | Kb [2] [nM] | Kb [3] [nM] | Ki [4] [nM] | Kb [5] [nM] | Ki [6] [nM]
COc1cccc(OC)c1OCCNC[C@H]1COc2c(OC)cccc2O1.Cl | 28.8 | 39.8 | 53.7 | 79.4 | 16.6 | 447
COc1cccc(OC)c1OCCNC[C@H]1COc2cccc(OC)c2O1.Cl | 0.851 | 2.82 | 1.7 | 0.372 | 0.263 | 2.75
COc1cccc(OC)c1OCCNC[C@H]1COc2cccc(F)c2O1.Cl | 1.41 | 1.2 | 28.8 | 0.49 | 2.75 | 2.4
COc1cccc(OC)c1OCCNC[C@H]1COc2cccc(Cl)c2O1.Cl | 1.7 | 0.912 | 0.275 | 0.708 | 8.91 | 2.19
COc1cccc(OC)c1OCCNC[C@H]1COc2cccc(O)c2O1.Cl | 1 | 50.1 | 166 | 8.91 | 15.8 | 30.9
